Screening results from PubChem BioAssay.
Compounds with a hit are over-represented: about 2.4% of the library has one in this group of screens.
Neddylation inh: inhibitors of human cullin neddylation. 360,000 compounds, 0.58% hits. AID 651699. TR-FRET cullin neddylation, biochemical. inhibition, % at 25 µM. P61081+Q13564; in the data active = inhibition above about 36%
Rin1 Abl inh: inhibitors of human Rin1-Abl protein interaction; 360,000 compounds, 0.4% hits; AID 588664; inhibition, % at 7.35 µM; TR-FRET Rin1/Abl binding, biochemical; P00519+Q13671; in the data active = inhibition above about 5%, passing the limit was not always enough
HNF4A DNA FP: change in binding of human HNF4 alpha to DNA; HNF4a-FITC DNA binding, fluorescence polarization, 1 h; activity change, % at 10 µM; 360,000 compounds, 0.3% hits; AID 1224865; in the data active = activity change above about 30%, passing the limit was not always enough
TPT1 inh: blocks Candida albicans tRNA 2'-phosphotransferase. recombinant caTPT1, FP RNA substrate dephosphorylation. inhibition, % at 5 µM. 300,000 compounds, 0.81% hits. AID 1962;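 active = inhibition above the mean of all tested compounds plus 3 SD, set per screening campaign, cut at about 24% in these data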;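 note: plate controls were DMSO alone for no effect and ferristatin control at 100 nM for full effect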
Rpn11 block: Rpn11 (human) deubiquitinase inhibition; O00487; human 26S proteasome, Ub4-pepOG fluorescence polarization; 20S core pre-blocked with epoxomicin; inhibition, % at 20 µM; 360,000 compounds, 0.59% hits; AID 588493;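 active = inhibition at 20 µM, scaled to each plate's controls, above about 33%, limit read from the data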
CSN inh: blocks human CSN-mediated cullin deneddylation. Q92905. Purified CSN, SCF-Nedd8-OG deneddylation, fluorescence polarization. inhibition, % at 12.5 µM. 360,000 compounds, 0.38% hits. AID 651999;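 active = pattern-corrected inhibition above about 35%, with an unprinted fluorescence ratio check between 0.5 and 1.5, limit read from the data, passing the limit was not always enough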;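 note: 0% = enzyme with substrate and 100% = substrate without enzyme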
Target sequence (Q92905 whole entry, looked up, one chain of several): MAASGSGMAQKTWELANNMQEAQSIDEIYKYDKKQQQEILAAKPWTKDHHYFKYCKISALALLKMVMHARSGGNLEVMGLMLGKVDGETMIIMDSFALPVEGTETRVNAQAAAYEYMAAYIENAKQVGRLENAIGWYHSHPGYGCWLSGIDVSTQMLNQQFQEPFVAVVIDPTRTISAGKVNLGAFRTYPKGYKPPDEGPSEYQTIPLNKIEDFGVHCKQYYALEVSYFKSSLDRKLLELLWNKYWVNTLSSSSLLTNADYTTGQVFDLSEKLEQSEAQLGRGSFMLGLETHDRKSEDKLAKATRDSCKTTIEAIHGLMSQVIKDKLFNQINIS
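Schedule: reaction 90 min, room temperature / Assay system: HEK293T-derived human Csn5 enzyme / Input: Csn5 at 0.24 nM final / Measure: inhibition of Csn5 cleavage, % / Control set: substrate-only high control, full reaction low control / Technique: fluorescence polarization of the substrate / Buffer or medium: Tris/NaCl/DTT buffer, pH 7.5 / Reagent: SCFSkp2-Nedd8OG substrate at 10 nM final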
Neddyl inh conf: cullin neddylation inhibition, confirmation | shares compounds with Neddylation inh | TR-FRET cullin neddylation biochemical assay | calls only at 25 µM | 1,800 compounds, 13% hits | AID 652217; in the data active = inhibition above about 40%;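 note: neddylation substrate is the cullin 1 ring ligase complex with SKP2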
An asterisk follows results filed as active.

Results for Cc1ccc2nc3ccc(N4CCCCCCC4)nn3c(=O)c2c1 ?
Neddylation inh: 53*; Rin1 Abl inh: 0; HNF4A DNA FP: -1; TPT1 inh: -4; Rpn11 block: 2; CSN inh: 5; Neddyl inh conf: inactive

What do the screens show for `COC(=O)C1CCCCN1C(=O)c1cc(COc2cccc3cccnc23)on1` (stereo not drawn)?
Neddylation inh: 33; Rin1 Abl inh: 1; HNF4A DNA FP: -2; TPT1 inh: 4; Rpn11 block: 4; CSN inh: -2

How did O=C(NCCc1ccc(Cl)cc1)C1=CC=CN2CCS(=O)(=O)N=C12 do in these assays?
Neddylation inh: 46*; Rin1 Abl inh: 4; HNF4A DNA FP: 2; Rpn11 block: 4; CSN inh: 3; Neddyl inh conf: active

How did CNS(=O)(=O)c1cccc(C(=O)OCC(=O)c2ccc3[nH]c(=O)[nH]c3c2)c1 do in these assays?
Neddylation inh: 2; Rin1 Abl inh: 2; HNF4A DNA FP: 5; Rpn11 block: -1; CSN inh: 54*

Results for Cc1ccc2c(c1)-c1cc(C)nn1C(c1ccc3c(c1)OCO3)N2 (stereo not drawn) ?
Rin1 Abl inh: -4; HNF4A DNA FP: -4; TPT1 inh: 2; Rpn11 block: 3; CSN inh: -1

Results for CCO[C@H]1c2c(ccc3ccc(=O)oc23)OC(C)(C)[C@H]1O ?
Neddylation inh: 35*; Rin1 Abl inh: -2; HNF4A DNA FP: -1; Rpn11 block: 1; CSN inh: -1; Neddyl inh conf: inactive

Results for N#C/C(=C\N1CCOCC1)c1ccccc1 ?
Neddylation inh: -9; Rin1 Abl inh: 6; HNF4A DNA FP: 0; TPT1 inh: -1; Rpn11 block: 7; CSN inh: 4

What do the screens show for `O=Cc1cn(CC(O)Cn2cc(C=O)c3ccccc32)c2ccccc12`?
Neddylation inh: 3; Rin1 Abl inh: 1; HNF4A DNA FP: 1; TPT1 inh: -4; Rpn11 block: 1; CSN inh: 0

Results for O=C(O)CCC(=O)Nc1cccc(C(=O)Nc2ccc(Br)cc2)c1 ?
Neddylation inh: 1; Rin1 Abl inh: 5; HNF4A DNA FP: 80*; TPT1 inh: 3; Rpn11 block: -2; CSN inh: -4

How did COC(=O)c1ccc2[nH]c3c(c2c1)CC(C)CC3 (stereo not drawn) do in these assays?
Neddylation inh: 40*; Rin1 Abl inh: -1; HNF4A DNA FP: -1; TPT1 inh: 3; Rpn11 block: -1; CSN inh: -1; Neddyl inh conf: active

How did CC(C)(C)N1C(=O)c2ccc(C(=O)Nc3ccc(O)cc3)cc2C1=O do in these assays?
Neddylation inh: -23; Rin1 Abl inh: -2; HNF4A DNA FP: -2; TPT1 inh: 2; Rpn11 block: -2; CSN inh: -6

How did COc1ccc(-c2sc(Nc3cccc4ccccc34)n[n+]2C)c(C)c1C do in these assays?
Neddylation inh: 32*; Rin1 Abl inh: 5; HNF4A DNA FP: 4; Rpn11 block: 1; CSN inh: -2; Neddyl inh conf: inactive

How did CCOc1cc(/C=N/NC(=O)c2cc(C)n(-c3ccc(F)cc3)c2C)ccc1O do in these assays?
Neddylation inh: 40*; Rin1 Abl inh: -1; HNF4A DNA FP: -2; TPT1 inh: -2; Rpn11 block: 11; CSN inh: -2; Neddyl inh conf: inactive

What do the screens show for `CCOc1cc(/C=N/NC(=O)c2nnn(-c3nonc3N)c2C)ccc1OCc1ccc(C)cc1`?
Rin1 Abl inh: 0; HNF4A DNA FP: 25; Rpn11 block: 8; CSN inh: 41*

What do the screens show for `CC1(C)CC(=O)C2=C(C1)NC(SCC(N)=O)=C(C#N)C21CCCCC1`?
Neddylation inh: 12; Rin1 Abl inh: -3; HNF4A DNA FP: 5; TPT1 inh: 0; Rpn11 block: 2; CSN inh: -9

What do the screens show for `Cc1ccc(Cn2nnnc2CN2CCC(O)(c3ccccc3F)CC2)cc1`?
Neddylation inh: 6; Rin1 Abl inh: 2; HNF4A DNA FP: 0; TPT1 inh: 2; Rpn11 block: -4; CSN inh: 8
